{"data": "Measured values of several laboratories", "target": "Cyclin-dependent kinase 5 (CDK5, Homo sapiens, UniProt Q00535)"}
{"Compound": "CN(C)c1ncc(F)c(-c2cnn3ncccc23)n1", "test": "binding", "conditions": "1 µM", "remaining binding [%]": 82}
{"Compound": "C[C@@H]1CN(c2cc(-c3nn(C)c4ccc(OC5(C)CC5)cc34)ncn2)C[C@H](C)O1", "test": "cell-free assay, competition with immobilised ligand", "conditions": "1 µM", "remaining binding [%]": 100}
{"Compound": "CNC(=O)[C@@H]1CC[C@@H](n2c(-c3ccc4cnccc4c3)nc3ccc(C(=O)NCc4cccc(C(N)=O)c4)cc32)C1", "test": "binding, competition with immobilised ligand", "conditions": "1 µM", "remaining binding [%]": 89}
{"Compound": "CN(c1nccc(-c2cnn3ncccc23)n1)C1CC1", "test": "binding", "conditions": "1 µM", "remaining binding [%]": 100}
{"Compound": "CC1=C(C#N)C(c2ccc3c(c2)c(NC(=O)c2ccccc2C)nn3C)C(C#N)=C(C)N1", "test": "cell-free assay, competition with immobilised ligand", "conditions": "1 µM", "remaining binding [%]": 87}
{"Compound": "COc1ccnn2ncc(-c3ccnc(N(C)C)n3)c12", "test": "binding", "conditions": "1 µM", "remaining binding [%]": 100}
{"Compound": "CCCCN(CCCC)C(=O)CN1C[C@@H](c2cc(OC)c3c(c2)OCO3)[C@H](C(=O)O)[C@H]1CC(C)(C)CCC", "test": "cell-free assay, competition with immobilised ligand", "conditions": "1 µM", "remaining binding [%]": 97.7}
{"Compound": "Cc1cnc(Nc2ccc(C(=O)N3CCC(N4CCCC4)CC3)cc2)nc1-c1cc2ccccc2s1", "test": "binding, competition with immobilised ligand", "conditions": "1 µM", "remaining binding [%]": 76}
{"Compound": "Nc1ncc2c(n1)-c1c([nH]c3ccc(C#CC4CC4)cc13)CCCC2", "test": "binding, competition with immobilised ligand", "conditions": "1 µM", "remaining binding [%]": 96}
{"Compound": "C[C@@H]1CCN(c2nccc(-c3cnn4ncccc34)n2)C1", "test": "binding", "conditions": "1 µM", "remaining binding [%]": 100}
{"Compound": "COc1cnc(Nc2cccc(S(N)(=O)=O)c2)nc1N1CCN(c2ccccc2)C(=O)C1", "test": "binding, competition with immobilised ligand", "conditions": "1 µM", "remaining binding [%]": 100}
{"Compound": "O=C(c1ccc(Nc2ncc(Cl)c(-c3ccc(Cl)s3)n2)cc1)N1CCC(N2CCCC2)CC1", "test": "binding, competition with immobilised ligand", "conditions": "1 µM", "remaining binding [%]": 26}
{"Compound": "COc1ncc2cc3ccccc3nc2c1C#N", "test": "cell-free assay, competition with immobilised ligand", "conditions": "5 µM", "remaining binding [%]": 100}
{"Compound": "CCS(=O)(=O)c1cc2cc(C[C@](O)(CC(C)(C)c3ccc(F)cc3C(N)=O)C(F)(F)F)[nH]c2cn1", "test": "cell-free assay, competition with immobilised ligand", "conditions": "1 µM", "remaining binding [%]": 100}
{"Compound": "CN(C)c1nccc(-c2cnc3ncccn23)n1", "test": "binding", "conditions": "1 µM", "remaining binding [%]": 91}
{"Compound": "c1cncc(-c2cccc(Nc3nccc(NC4CCCCC4)n3)c2)c1", "test": "binding, competition with immobilised ligand", "conditions": "10 µM", "remaining binding [%]": 81}
{"Compound": "CNCc1ccccc1-c1csc([C@H](C)Nc2nc(C)nc3cc(OC)c(OC)cc23)c1", "test": "cell-free assay, competition with immobilised ligand", "conditions": "1 µM", "remaining binding [%]": 98}
{"Compound": "O=C(c1ccc(Nc2nccc(-c3cc4ccccc4s3)n2)cc1)N1CCC(N2CCCC2)CC1", "test": "binding, competition with immobilised ligand", "conditions": "1 µM", "remaining binding [%]": 92}
{"Compound": "CNC(=O)Nc1ccc2c(c1)CC[C@@]21OC(=O)N(CC(=O)N(Cc2ccc(F)cc2)[C@@H](C)C(F)(F)F)C1=O", "test": "cell-free assay, competition with immobilised ligand", "conditions": "1 µM", "remaining binding [%]": 84}
{"Compound": "O=C(Nc1c[nH]nc1C(=O)NC1CCNCC1)c1cc(F)cc(F)c1", "test": "binding, competition with immobilised ligand", "conditions": "1 µM", "remaining binding [%]": 100}
{"Compound": "CN([C@@H]1CCc2c(CC(=O)O)c3ccccc3n2C1)S(=O)(=O)c1ccc(F)cc1", "test": "cell-free assay, competition with immobilised ligand", "conditions": "1 µM", "remaining binding [%]": 100}
{"Compound": "CN(C)c1nccc(-c2cnn3ncccc23)n1", "test": "binding", "conditions": "1 µM", "remaining binding [%]": 100}
